Results from different studies.
Each line is one published result; the experiments were not run side by side.
Read-out: cell growth or viability

| Structure (SMILES) | cell line | technique | time | IC50 |
| --- | --- | --- | --- | --- |
| O=C(CCc1ccc(Cl)cc1)N1C(=O)C(=Nc2ccc(Cl)cc2Br)c2ccccc21 | L02 | MTT | 48 h | > 100 µM |
| CC(C)(C)c1cnc(CSc2cnc(NC(=O)C3CCN(C(=O)CCCCCCCN4Cc5cc6c(cc5C4)C(=O)N(C4CCC(=O)NC4=O)C6=O)CC3)s2)o1 (stereo not drawn) | REH | MTT | – | 0.0066 µM |
| CN1C(=O)C(=O)c2cc3c(c4c2c1cc1ccccc14)OCO3 | MOLT-3 | XTT | 75 h | 20.4 µM |
| CC1=CC(=O)c2ccccc2C1=O | MOLT-3 | XTT | – | 10.3 µM |
| O=C(NO)c1ccc(Cn2cnc3c(Nc4ccc(Cl)cc4)ncnc32)cc1 | NALM-6 | MTT | 72 h | 0.41 µM |
| C(=N\Nc1cc(N/N=C/c2ccc3ccccc3n2)ncn1)/c1ccc2ccccc2n1 | L02 | MTT | 48 h | > 100 µM |
| O=C(NO)c1ccc(Cn2cnc3c(Nc4ccc(Br)cc4F)ncnc32)cc1 | NALM-6 | MTT | 72 h | 2.12 µM |
| C(=N\Nc1cc(N/N=C/c2ccc3ccccc3n2)nc(-c2ccccc2)n1)/c1ccc2ccccc2n1 | L02 | MTT | 48 h | > 100 µM |
| O=C1C(=Nc2ccccc2I)c2ccccc2N1Cc1cccc(Cl)c1 | L02 | MTT | 48 h | 19.1 µM |
| CS(=O)(=O)CCNCc1ccc(-c2ccc3ncnc(Nc4ccc(OCc5cccc(F)c5)c(Cl)c4)c3c2)o1 | HCC1419 | ATP luminescence | – | 0.0544 µM |
| CC(C)c1cccc(C(C)C)c1N=C1C(=O)Nc2ccccc21 | L02 | MTT | 48 h | 31.6 µM |
| CC1=CC(=O)C(C(C)C)=CC1=O | PANC-1 | SRB | 48 h | 8.9 µM |
| Cc1cc(Nc2ncnc3ccc(NC4=NC(C)(C)CO4)cc23)ccc1Oc1ccn2ncnc2c1 | HCC1419 | ATP luminescence | – | 0.0302 µM |
| C=C1C[C@@]23CC[C@H]4[C@@](C)(CCC[C@@]4(C)C(=O)O)[C@@H]2CC[C@@H]1C3 | MOLT-3 | XTT | 75 h | 116 µM |
| Nc1ccccc1NC(=O)c1ccc(Cn2cnc3c(Nc4ccc(Cl)cc4)ncnc32)cc1 | NALM-6 | MTT | 72 h | 1.55 µM |
| Cc1cccc(N=C2C(=O)N(Cc3cccc(Cl)c3)c3ccccc32)c1 | L02 | MTT | 48 h | 25.8 µM |
| COc1cccc2c1cc1c3c(cc4c(c32)OCO4)C(=O)N1C | MOLT-3 | XTT | 75 h | 50.3 µM |
| O=C1C(=Nc2ccc(Cl)cc2)c2ccccc2N1Cc1ccc(Br)cc1 | L02 | MTT | 48 h | > 100 µM |
| COC[C@H](NC(=O)c1ccn(S(C)(=O)=O)c1)C(=O)Nc1nc(-c2cccc(N3C[C@@H](C)O[C@@H](C)C3)n2)cs1 | NCI-H1944 | ATP luminescence | 7 days | 0.0451 µM |
| COc1ccc(Nc2ncnc3c2ncn3Cc2ccc(C(=O)NO)cc2)cc1 | NALM-6 | MTT | 72 h | 2.01 µM |
| O=C1C(=Nc2ccc(Cl)cc2)c2ccccc2N1Cc1cccc(Cl)c1 | L02 | MTT | 48 h | 32 µM |
| Nc1nnc(-c2ccccc2O)cc1N1CC2CCC(C1)N2c1ccnc(F)c1 | NCI-H1944 | ATP luminescence | 7 days | > 1 µM |
| Cc1nc(Nc2ncc(C(=O)Nc3c(C)cccc3Cl)s2)cc(N2CC[C@H](O)C2)n1 | REH | ATP luminescence | 72 h | > 10 µM |
| O=C1Nc2ccccc2C1=Nc1ccc(Cl)cc1 | L02 | MTT | 48 h | 28.4 µM |
